Experimental data published in the RNAGym collection of RNA variant scans (doi:10.1126/science.aae0568).
Fewer inactive variants are shown than the library holds.

B1: tRNA (parent)
chain: GUUCCGUUGGCGUAAUGGUAACGCGUCUCCCUCCUAAGGAGAAGACUGCGGGUUCGAGUCCCGUACGGAACG

Variants of: B1
Assay: yeast fitness relative to wild type (ratio to wild type); higher = fitter; tRNA-Arg(CCU), competitive growth, 37 C, YPD
In short: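 Amplicons of the tRNA-Arg(CCU) gene were sequenced, 100-nucleotide paired-end, from the start population and from each end population of a pooled yeast competition. The competition, in six parallel replicates, lasted 24 hours in YPD at 37°C. Fitness relative to wild type was calculated from changes in genotype frequencies. Genotypes had to have ≥ 100 starting reads, and estimates < 0.5 were set to 0.5.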

Row | Variant | yeast fitness
1 | GUUCCGUUGGCGUAGUGGUAACGCGUCUCCCUCCUAAGGAGAAGACUGCGGGUUCAAGUCCUGUACGGACCG [A15G G56A C62U A70C] | 0.543
2 | GUUCCGUUGGCGUAAUGGUAACGCGUCUCGCUCCUAAGGAGAAGAAUGCGGGUUCAAGUCCCGUACGGAACG [C30G C46A G56A] | 0.557
3 | GUUCCGUUGGCGUAAUGGUAACGGGUCUCCCUCCUAAGGUGAAGACUGCGGGUUCGAGUCCCGUACGGAACG [C24G A40U] | 0.542
4 | GUUCCGUUGGCGUAAUGGUGAGGCGUCUCCCUCCUAAGGAGAAGACUGCGGGUACGAGUCCCGUACGGAACG [A20G C22G U54A] | ≤ 0.5
5 | GUUCCGUUGGCGCAAUGGUAACGCGUCUCCCUCCUAUGGAGAAGACUGGGGGUUCGAGUCCCGUACGGAACG [U13C A37U C49G] | ≤ 0.5
6 | GUUCCGUUGGCGUAAUGGCAACGCGUAUCCCUCCUAAGGAGAAGAAUGCGGGUUCGAGUCCCGUACGGACCG [U19C C27A C46A A70C] | ≤ 0.5
7 | GUUCCGUUGGGGUUAUGGUAACGCGUCUCCCUCCUAAGGAGAUGACUACGGGUUCGAGUCCCGUACGGAACG [C11G A14U A43U G48A] | ≤ 0.5
8 | GUUCCGUAGGCGUAAUGGUAACGCGUCUCCCUCUUAAGGAGAAGACUGCGGGUUCGAGUCCCGUACAGGACG [U8A C34U G67A A69G] | 0.568
9 | GUUCCGUUGGCGUAAUGGUAACGCGUCUCCCUACUAAGGAGAAGACUGCGGGUUCGAGUGCCGUACGGAACG [C33A C60G] | 0.613
10 | GUUCCGUUGGCGUAAUGGUAUCGCGUCUCCCUCCUAAGGAGAAGACUCCGGGUUAGAGUCCCGUAUGGAACG [A21U G48C C55A C66U] | ≤ 0.5
11 | GUUCCGUUGGCGUAAUGGUAACGCGUCACCCUCCUAAGGAGCAGACUGCGGGUUCGAGUCCCGUACGGAACG [U28A A42C] | 0.797
12 | GUUCCGUUGGCGUAAUGGUAACGCGUCGCGCUCCUAAGGCGUAGACUGCGAGUUCGAGUCCCGUACGGAACG [U28G C30G A40C A42U G51A] | ≤ 0.5
13 | GUUCCGUUGGGGUAAUGGUAACGCGUCUCCCUCCUAAGGAGAAGACUGAGGGUUCGAGUCCCGUACCGAACG [C11G C49A G67C] | ≤ 0.5
14 | GUUCCGUUGGCGUACUAGUAACGCGUCUCCCUCCUAAGGAGAAGACUGCGGGUUCGCGUCCCGUACGGAACG [A15C G17A A57C] | 0.527
15 | GUUCCGUUGCUGUAAUGGUAGCGCGUCUCCCUCCUAAGGGGAAGACUGCGGGUUCGAGUCCCGUACGGAACG [G10C C11U A21G A40G] | ≤ 0.5
16 | GUUCCAUUGGCGUAAUGGUAACGCGUCUCCUUCCUGAGGAGAAGACUGCGGGUUCGAGUCCCGUACGGAACG [G6A C31U A36G] | ≤ 0.5
17 | GUUCCGUUGGCGUAAUGAUAACGCGUCUCCUUCCUAAGGAGAAGACUGCGGGUUCGAGUCCCGUACGGAACG [G18A C31U] | 0.663
18 | GUUCCGUUGGCGUAAUGGUAACGCGUCUCCCUUCUCAGGAGAAGACUGCGGGUUCGAGUCCCGCACGGAACG [C33U A36C U64C] | 0.648
19 | GUUCCGUUGGCGCAAUGGUAACGCGUCUCCCUCCUAAGGAGAAGACUGCGGGUUCGAGUCCCGUACGGACCG [U13C A70C] | 1.09

Row | Variant | yeast fitness
20 | GUUCCGUUGGCGUAAUGGUAACGAGUCUCCCUCCUAAGGAGAAGACUGCGGGUUCGAGUCCCCUACGGCACG [C24A G63C A69C] | 0.621
21 | GUUCCGUUGGAGUAAAGGUAACGCGUCUGCCUCCUAAGGAGCAGACUGCGAGUUCGAGUCCCGUACGGAACG [C11A U16A C29G A42C G51A] | ≤ 0.5
22 | GUUCCGCUGGCGUAAUGGUAACGCGUCUCCCUCCUAAGGAGAAGACUGCGGGGUCGAGUCCCGUACGGAACG [U7C U53G] | ≤ 0.5
23 | GAUCCGUUGGUGUAAUGGUAACGCGUCUCCCUCCUAAGGAGAAGACUGCGGGUUCGAGUCCCGUACGGAACG [U2A C11U] | 0.894
24 | GUUCCGUCGGCGUAUUGGUAACGCAUCUCCCUCGUAAGGAGAAGACUGCGGGUUCGACUCCCGUACGGAACG [U8C A15U G25A C34G G58C] | ≤ 0.5
25 | GUUCUGUUGGCGUAAUGGUAACGCGUCUCCCUCCUAAGGAGAAGACAGCGGGUUCGAGUCCCGUACGCAACG [C5U U47A G68C] | 0.534
26 | GUUCCGUUGGCGUAAUGGUAACGCGUCUCCCUCCUAAGGAGAAGACUGCGGGUUCGAGUCUCGUACGCAACG [C61U G68C] | 0.68
27 | GUUCCGUUGCCGUAAUGGUAAAGGGUCUCCCUCCUAAGGAGAAGACUGCGGGAUCGAGUCCCGUACAGAACG [G10C C22A C24G U53A G67A] | ≤ 0.5
28 | GUUCCGUUGGCGUAAUGGUAACGCGUCUCACUCCUAAGGAGAAGACUGCGGGUUUGAGUCCCGUACGAAACG [C30A C55U G68A] | ≤ 0.5
29 | GUUCCGUUGGCGUAACGGUAACGCGUCUCAUUCCUAAGGAGAAGACUGCGGGUUCGAGUCCCGUACGGAACG [U16C C30A C31U] | 0.834
30 | GUUCCGUUGGCGUUAUGGUAACGCGUCUCCCUCCUAAGGGGAAGUCUGCGGGUUCAAGUCCCGUACGGAACG [A14U A40G A45U G56A] | ≤ 0.5
31 | GUUCCGUUAGCGUAAUGGUAACGCGUCUCCCUCCUAAGGAGAAGAAUGCGGGUUUGAGUCCCGUACGGAACG [G9A C46A C55U] | 0.543
32 | GUUCCAUUGGCGUAAUGGUCACGCGUCUCCCUCCUAAGCAGAAGACUGCGGGUUCGAGUGGCGUACGGAACG [G6A A20C G39C C60G C61G] | ≤ 0.5
33 | GUUACGUUGGCGUAAUAGUAACGCGUCUCCCUCCUAAGGAGAAGACUGCGCGUUCGAGUCCCAUACGGAACG [C4A G17A G51C G63A] | ≤ 0.5
34 | GUUCCGUUGGCGUAAUGGUAACGCGUCUCCCUCCUAAGGAGAAGACUACGGCUUCGAGUCCCGUACCGAACG [G48A G52C G67C] | ≤ 0.5
35 | GUUGCGUUGGCGUAAUGGUAACGCGUCUCCAUGCUAAGGAGAAGACUGCGCGUUCGAGUGCCGUACGGAACG [C4G C31A C33G G51C C60G] | ≤ 0.5
36 | GUUCCGUUGGCCUAAUGGUAACGCGUCUCCCUCCUAAGGAGAAGACGGAGGGUUCGAGUCCCGUACGGUACG [G12C U47G C49A A69U] | ≤ 0.5
37 | GUACCGUUGGCGUAAUGGUAACGUGUCUCCGUCCUAAGGAGAACACUGCGGGUUCGAGUCCCGUACGGUACG [U3A C24U C31G G44C A69U] | ≤ 0.5
